{"source": "ChEMBL document CHEMBL4373711", "about": "“Development of 3,5-Dinitrophenyl-Containing 1,2,4-Triazoles and Their Trifluoromethyl Analogues as Highly Efficient Antitubercular Agents Inhibiting Decaprenylphosphoryl-β-d-ribofuranose 2'-Oxidase” (J Med Chem, 2019)", "key": {"[1]": {"experiment": "Selectivity index, ratio of IC50 for human HepG2 cells to MIC>99 for antimycobacterial activity against multi-drug resistant Mycobacterium tuberculosis 8666/2010 after 14 days", "assay_type": "toxicity", "conditions": "read-out: Selectivity Index", "how_it_was_run": "(§1)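 SI from HepG2 IC50 and M. tuberculosis MIC. HepG2 cells: DMEM + 10% FBS + 1 mM pyruvate, 10,000/well, 48 h treatment, 0.1% DMSO and 10% SDS controls, MTS absorbance at 490 nm.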"}, "[2]": {"experiment": "Selectivity index, ratio of IC50 for human A431 cells to MIC>99 for antimycobacterial activity against multi-drug resistant Mycobacterium tuberculosis 7357/1998 after 21 days", "assay_type": "toxicity", "conditions": "read-out: Selectivity Index"}, "[3]": {"test_system": "Mycobacterium tuberculosis", "experiment": "Antimycobacterial activity against multi-drug resistant Mycobacterium tuberculosis 8666/2010 after 21 days", "assay_type": "functional", "conditions": "8666/2010, 504 h", "how_it_was_run": "(§2)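 M. tuberculosis strains (H37Rv and clinical MDR/XDR isolates) tested by microdilution in Šula's semisynthetic medium. Compounds were dissolved in DMSO and tested at 32 to 0.03 µM in twofold steps. Inoculum was a 1.0 McFarland suspension diluted 10-3. Plates were incubated at 37 °C and read at 14 and 21 days.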"}, "[4]": {"experiment": "Selectivity index, ratio of IC50 for human HepG2 cells to MIC>99 for antimycobacterial activity against multi-drug resistant Mycobacterium tuberculosis Praha 4 after 14 days", "assay_type": "toxicity", "conditions": "read-out: Selectivity Index", "how_it_was_run": "as §1"}, "[5]": {"test_system": "Mycobacterium tuberculosis", "experiment": "Antimycobacterial activity against multi-drug resistant Mycobacterium tuberculosis Praha 1 after 14 days", "assay_type": "functional", "conditions": "Praha 1, 336 h", "how_it_was_run": "as §2"}, "[6]": {"experiment": "Selectivity index, ratio of IC50 for human HepG2 cells to MIC>99 for antimycobacterial activity against multi-drug resistant Mycobacterium tuberculosis Praha 1 after 21 days", "assay_type": "toxicity", "conditions": "read-out: Selectivity Index", "how_it_was_run": "as §1"}, "[7]": {"experiment": "Selectivity index, ratio of IC50 for human A431 cells to MIC>99 for antimycobacterial activity against multi-drug resistant Mycobacterium tuberculosis Praha 4 after 14 days", "assay_type": "toxicity", "conditions": "read-out: Selectivity Index"}, "[8]": {"experiment": "Selectivity index, ratio of IC50 for human HepG2 cells to MIC>99 for antimycobacterial activity against multi-drug resistant Mycobacterium tuberculosis Praha 4 after 21 days", "assay_type": "toxicity", "conditions": "read-out: Selectivity Index", "how_it_was_run": "as §1"}, "[9]": {"experiment": "Selectivity index, ratio of IC50 for human A431 cells to MIC>99 for antimycobacterial activity against multi-drug resistant Mycobacterium tuberculosis 9449/2007 after 14 days", "assay_type": "toxicity", "conditions": "read-out: Selectivity Index"}, "[10]": {"experiment": "Selectivity index, ratio of IC50 for human HepG2 cells to MIC>99 for antimycobacterial activity against multi-drug resistant Mycobacterium tuberculosis 9449/2007 after 14 days", "assay_type": "toxicity", "conditions": "read-out: Selectivity Index", "how_it_was_run": "as §1"}, "[11]": {"experiment": "Selectivity index, ratio of IC50 for human HepG2 cells to MIC>99 for antimycobacterial activity against multi-drug resistant Mycobacterium tuberculosis 9449/2007 after 21 days", "assay_type": "toxicity", "conditions": "read-out: Selectivity Index", "how_it_was_run": "as §1"}, "[12]": {"experiment": "Selectivity index, ratio of IC50 for human A431 cells to MIC>99 for antimycobacterial activity against multi-drug resistant Mycobacterium tuberculosis Praha 1 after 14 days", "assay_type": "toxicity", "conditions": "read-out: Selectivity Index"}, "[13]": {"experiment": "Selectivity index, ratio of IC50 for human A431 cells to MIC>99 for antimycobacterial activity against multi-drug resistant Mycobacterium tuberculosis Praha 1 after 21 days", "assay_type": "toxicity", "conditions": "read-out: Selectivity Index"}, "[14]": {"experiment": "Selectivity index, ratio of IC50 for human A431 cells to MIC>99 for antimycobacterial activity against multi-drug resistant Mycobacterium tuberculosis Praha 4 after 21 days", "assay_type": "toxicity", "conditions": "read-out: Selectivity Index", "how_it_was_run": "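SI from A431 IC50 and M. tuberculosis MIC. A431 cells: DMEM + 10% FBS, seeded 10,000/well, treated after 24 h for 48 h, 0.1% DMSO (100%) and 10% SDS (0%) controls, MTS absorbance at 490 nm.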"}, "[15]": {"experiment": "Selectivity index, ratio of IC50 for human A431 cells to MIC>99 for antimycobacterial activity against multi-drug resistant Mycobacterium tuberculosis 9449/2007 after 21 days", "assay_type": "toxicity", "conditions": "read-out: Selectivity Index"}, "[16]": {"experiment": "Selectivity index, ratio of IC50 for human HepG2 cells to MIC>99 for antimycobacterial activity against multi-drug resistant Mycobacterium tuberculosis 7357/1998 after 21 days", "assay_type": "toxicity", "conditions": "read-out: Selectivity Index", "how_it_was_run": "as §1"}, "[17]": {"experiment": "Selectivity index, ratio of IC50 for human A431 cells to MIC>99 for antimycobacterial activity against multi-drug resistant Mycobacterium tuberculosis 8666/2010 after 14 days", "assay_type": "toxicity", "conditions": "read-out: Selectivity Index"}, "[18]": {"experiment": "Selectivity index, ratio of IC50 for human HepG2 cells to MIC>99 for antimycobacterial activity against multi-drug resistant Mycobacterium tuberculosis 234/2005 after 14 days", "assay_type": "toxicity", "conditions": "read-out: Selectivity Index", "how_it_was_run": "as §1"}, "[19]": {"test_system": "Mycobacterium tuberculosis", "experiment": "Antimycobacterial activity against multi-drug resistant Mycobacterium tuberculosis Praha 4 after 21 days", "assay_type": "functional", "conditions": "Praha 4, 504 h", "how_it_was_run": "as §2"}, "[20]": {"experiment": "Selectivity index, ratio of IC50 for human A431 cells to MIC>99 for antimycobacterial activity against multi-drug resistant Mycobacterium tuberculosis 234/2005 after 21 days", "assay_type": "toxicity", "conditions": "read-out: Selectivity Index"}, "[21]": {"experiment": "Selectivity index, ratio of IC50 for human A431 cells to MIC>99 for antimycobacterial activity against multi-drug resistant Mycobacterium tuberculosis 7357/1998 after 14 days", "assay_type": "toxicity", "conditions": "read-out: Selectivity Index"}, "[22]": {"test_system": "Mycobacterium tuberculosis", "experiment": "Antimycobacterial activity against multi-drug resistant Mycobacterium tuberculosis 8666/2010 after 14 days", "assay_type": "functional", "conditions": "8666/2010, 336 h", "how_it_was_run": "as §2"}, "[23]": {"test_system": "Mycobacterium tuberculosis", "experiment": "microbe, parasite or virus in culture", "conditions": "234/2005, 336 h"}, "[24]": {"experiment": "Selectivity index, ratio of IC50 for human HepG2 cells to MIC>99 for antimycobacterial activity against multi-drug resistant Mycobacterium tuberculosis 8666/2010 after 21 days", "assay_type": "toxicity", "conditions": "read-out: Selectivity Index", "how_it_was_run": "as §1"}, "[25]": {"test_system": "Mycobacterium tuberculosis", "experiment": "Antimycobacterial activity against multi-drug resistant Mycobacterium tuberculosis 7357/1998 after 21 days", "assay_type": "functional", "conditions": "7357/1998, 504 h", "how_it_was_run": "as §2"}, "[26]": {"test_system": "Mycobacterium tuberculosis", "experiment": "Antimycobacterial activity against multi-drug resistant Mycobacterium tuberculosis 7357/1998 after 14 days", "assay_type": "functional", "conditions": "7357/1998, 336 h", "how_it_was_run": "as §2"}, "[27]": {"experiment": "Selectivity index, ratio of IC50 for human HepG2 cells to MIC>99 for antimycobacterial activity against multi-drug resistant Mycobacterium tuberculosis Praha 1 after 14 days", "assay_type": "toxicity", "conditions": "read-out: Selectivity Index", "how_it_was_run": "as §1"}, "[28]": {"test_system": "Mycobacterium tuberculosis", "experiment": "Antimycobacterial activity against multi-drug resistant Mycobacterium tuberculosis 234/2005 after 21 days", "assay_type": "functional", "conditions": "234/2005, 504 h", "how_it_was_run": "as §2"}, "[29]": {"test_system": "Mycobacterium tuberculosis", "experiment": "Antimycobacterial activity against multi-drug resistant Mycobacterium tuberculosis Praha 1 after 21 days", "assay_type": "functional", "conditions": "Praha 1, 504 h", "how_it_was_run": "as §2"}, "[30]": {"test_system": "Mycobacterium tuberculosis", "experiment": "Antimycobacterial activity against multi-drug resistant Mycobacterium tuberculosis 9449/2007 after 14 days", "assay_type": "functional", "conditions": "9449/2007, 336 h", "how_it_was_run": "as §2"}, "[31]": {"test_system": "Mycobacterium tuberculosis", "experiment": "Antimycobacterial activity against multi-drug resistant Mycobacterium tuberculosis Praha 4 after 14 days", "conditions": "Praha 4, 336 h"}, "[32]": {"experiment": "Selectivity index, ratio of IC50 for human HepG2 cells to MIC>99 for antimycobacterial activity against multi-drug resistant Mycobacterium tuberculosis 234/2005 after 21 days", "assay_type": "toxicity", "conditions": "read-out: Selectivity Index", "how_it_was_run": "as §1"}, "[33]": {"experiment": "Selectivity index, ratio of IC50 for human A431 cells to MIC>99 for antimycobacterial activity against multi-drug resistant Mycobacterium tuberculosis 234/2005 after 14 days", "assay_type": "toxicity", "conditions": "read-out: Selectivity Index"}, "[34]": {"experiment": "Selectivity index, ratio of IC50 for human A431 cells to MIC>99 for antimycobacterial activity against multi-drug resistant Mycobacterium tuberculosis 8666/2010 after 21 days", "assay_type": "toxicity", "conditions": "read-out: Selectivity Index"}, "[35]": {"experiment": "Selectivity index, ratio of IC50 for human HepG2 cells to MIC>99 for antimycobacterial activity against multi-drug resistant Mycobacterium tuberculosis 7357/1998 after 14 days", "assay_type": "toxicity", "conditions": "read-out: Selectivity Index", "how_it_was_run": "as §1"}, "[36]": {"test_system": "Mycobacterium tuberculosis", "experiment": "Antimycobacterial activity against multi-drug resistant Mycobacterium tuberculosis 9449/2007 after 21 days", "assay_type": "functional", "conditions": "9449/2007, 504 h", "how_it_was_run": "as §2"}}}
{"molecule": "O=[N+]([O-])c1cc(-c2nnc(SCc3ccccc3)n2Cc2ccccc2)cc(C(F)(F)F)c1", "values": [{"measurement": "selectivity ratio at 336 h", "setting": "[1]", "value": "> 100"}, {"measurement": "selectivity ratio at 504 h", "setting": "[2]", "value": "> 100"}, {"measurement": "MIC99", "setting": "[3]", "value": 0.125, "unit": "µM"}, {"measurement": "selectivity ratio at 336 h", "setting": "[4]", "value": "> 100"}, {"measurement": "MIC99", "setting": "[5]", "value": 0.06, "unit": "µM"}, {"measurement": "selectivity ratio at 504 h", "setting": "[6]", "value": "> 100"}, {"measurement": "selectivity ratio at 336 h", "setting": "[7]", "value": "> 100"}, {"measurement": "selectivity ratio at 504 h", "setting": "[8]", "value": "> 100"}, {"measurement": "selectivity ratio at 336 h", "setting": "[9]", "value": "> 100"}, {"measurement": "selectivity ratio at 336 h", "setting": "[10]", "value": "> 100"}, {"measurement": "selectivity ratio at 504 h", "setting": "[11]", "value": "> 100"}, {"measurement": "selectivity ratio at 336 h", "setting": "[12]", "value": "> 100"}, {"measurement": "selectivity ratio at 504 h", "setting": "[13]", "value": "> 100"}, {"measurement": "selectivity ratio at 504 h", "setting": "[14]", "value": "> 100"}, {"measurement": "selectivity ratio at 504 h", "setting": "[15]", "value": "> 100"}, {"measurement": "selectivity ratio at 504 h", "setting": "[16]", "value": "> 100"}, {"measurement": "selectivity ratio at 336 h", "setting": "[17]", "value": "> 100"}, {"measurement": "selectivity ratio at 336 h", "setting": "[18]", "value": "> 100"}, {"measurement": "MIC99", "setting": "[19]", "value": 0.06, "unit": "µM"}, {"measurement": "selectivity ratio at 504 h", "setting": "[20]", "value": "> 100"}, {"measurement": "selectivity ratio at 336 h", "setting": "[21]", "value": "> 100"}, {"measurement": "MIC99", "setting": "[22]", "value": 0.06, "unit": "µM"}, {"measurement": "MIC99", "setting": "[23]", "value": 0.06, "unit": "µM"}, {"measurement": "selectivity ratio at 504 h", "setting": "[24]", "value": "> 100"}, {"measurement": "MIC99", "setting": "[25]", "value": 0.06, "unit": "µM"}, {"measurement": "MIC99", "setting": "[26]", "value": 0.06, "unit": "µM"}, {"measurement": "selectivity ratio at 336 h", "setting": "[27]", "value": "> 100"}, {"measurement": "MIC99", "setting": "[28]", "value": 0.06, "unit": "µM"}, {"measurement": "MIC99", "setting": "[29]", "value": 0.06, "unit": "µM"}, {"measurement": "MIC99", "setting": "[30]", "value": 0.125, "unit": "µM"}, {"measurement": "MIC99", "setting": "[31]", "value": 0.06, "unit": "µM"}, {"measurement": "selectivity ratio at 504 h", "setting": "[32]", "value": "> 100"}, {"measurement": "selectivity ratio at 336 h", "setting": "[33]", "value": "> 100"}, {"measurement": "selectivity ratio at 504 h", "setting": "[34]", "value": "> 100"}, {"measurement": "selectivity ratio at 336 h", "setting": "[35]", "value": "> 100"}, {"measurement": "MIC99", "setting": "[36]", "value": 0.06, "unit": "µM"}]}
